Results: ChEMBL document CHEMBL1131123, “Extended aromatic furan amidino derivatives as anti-Pneumocystis carinii agents” (J Med Chem, 1998)

Assays:
Rattus norvegicus [1] = experiment: In vivo evaluation of iv dosage of the Dicationic furans against Pneumocystis carinii in lung tissue of rats at 5 umol/kg/day; format: functional
In short: (§1)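 Immunosuppressed rat model of P. carinii pneumonia. Compounds are dosed intravenously. Read-out is cysts per g of lung tissue, compared against pooled saline-treated control rats (n = 125). Other details follow ref 2.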

[2] = In vivo evaluation of iv dosage of the Dicationic furans against Pneumocystis carinii in rats measured 5 umol/kg/day; format: ADME, organism-based; conditions: rat
In short: (§2)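 Intravenous dosing of test dications in immunosuppressed rats infected with P. carinii, following a previously described protocol. Infection is scored by lung cyst burden relative to pooled saline-control animals.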

Rattus norvegicus [3] = experiment: In vivo evaluation of iv dosage of the Dicationic furans against Pneumocystis carinii in lung tissue of rats at 0.2 umol/kg/day; format: functional; in short: as §1
Rattus norvegicus [4] = experiment: In vivo evaluation of iv dosage of the Dicationic furans against Pneumocystis carinii in lung tissue of rats at 1.1 umol/kg/day; format: functional; in short: as §1
Rattus norvegicus [5] = experiment: In vivo evaluation of iv dosage of the Dicationic furans against Pneumocystis carinii in lung tissue of rats at 10.8 umol/kg/day; format: functional; in short: as §1
Rattus norvegicus [6] = experiment: In vivo evaluation of iv dosage of the Dicationic furans against Pneumocystis carinii in lung tissue of rats at 2.2 umol/kg/day; format: functional; in short: as §1
[7] = In vivo evaluation of iv dosage of the Dicationic furans against Pneumocystis carinii in rats measured 0.2 umol/kg/day; format: ADME, organism-based; conditions: rat; in short: as §2
[8] = In vivo evaluation of iv dosage of the Dicationic furans against Pneumocystis carinii in rats measured 1.1 umol/kg/day; format: ADME, organism-based; conditions: rat; in short: as §2
[9] = In vivo evaluation of iv dosage of the Dicationic furans against Pneumocystis carinii in rats measured 10.8 umol/kg/day; format: ADME, organism-based; conditions: rat; in short: as §2
[10] = In vivo evaluation of iv dosage of the Dicationic furans against Pneumocystis carinii in rats measured 2.2 umol/kg/day; format: ADME, organism-based; conditions: rat; in short: as §2
Rattus norvegicus [11] = experiment: In vivo evaluation of iv dosage of the Dicationic furans against Pneumocystis carinii in lung tissue of rats at 10 umol/kg/day; format: functional; in short: as §1
Rattus norvegicus [12] = experiment: In vivo evaluation of iv dosage of the furan dications against Pneumocystis carinii in lung tissue of rats at 7.1 umol/kg/day; format: functional; in short: as §1
Rattus norvegicus [13] = experiment: In vivo evaluation of iv dosage of the Dicationic furans against Pneumocystis carinii in lung tissue of rats at 3.8 umol/kg/day; format: functional; in short: as §1
Rattus norvegicus [14] = experiment: In vivo evaluation of iv dosage of the furan dications against Pneumocystis carinii in lung tissue of rats at 22 umol/kg/day; format: functional; in short: as §1
Rattus norvegicus [15] = experiment: In vivo evaluation of iv dosage of the Dicationic furans against Pneumocystis carinii in lung tissue of rats at 0.03 umol/kg/day; format: functional
In short: (§3)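 Immunosuppressed rat model of P. carinii pneumonia, with test compounds dosed intravenously per an earlier protocol. Read-out is cyst count per g of lung tissue, compared against pooled saline-treated controls.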

Rattus norvegicus [16] = experiment: In vivo evaluation of iv dosage of the Dicationic furans against Pneumocystis carinii in lung tissue of rats at 0.3 umol/kg/day; format: functional; in short: as §3
Rattus norvegicus [17] = experiment: In vivo evaluation of iv dosage of the Dicationic furans against Pneumocystis carinii in lung tissue of rats at 13.3 umol/kg/day; format: functional; in short: as §3
Rattus norvegicus [18] = experiment: In vivo evaluation of iv dosage of the Dicationic furans against Pneumocystis carinii in lung tissue of rats at 2.7 umol/kg/day; format: functional; in short: as §3
[19] = In vivo evaluation of iv dosage of the Dicationic furans against Pneumocystis carinii in rats measured 0.03 umol/kg/day; format: ADME, organism-based; conditions: rat; in short: as §2
[20] = In vivo evaluation of iv dosage of the Dicationic furans against Pneumocystis carinii in rats measured 0.3 umol/kg/day; format: ADME, organism-based; conditions: rat; in short: as §2
[21] = In vivo evaluation of iv dosage of the Dicationic furans against Pneumocystis carinii in rats measured 13.3 umol/kg/day; format: ADME, organism-based; conditions: rat; in short: as §2
[22] = In vivo evaluation of iv dosage of the Dicationic furans against Pneumocystis carinii in rats measured 2.7 umol/kg/day; format: ADME, organism-based; conditions: rat; in short: as §2
Rattus norvegicus [23] = experiment: In vivo evaluation of iv dosage of the Dicationic furans against Pneumocystis carinii in lung tissue of rats at 2.5 umol/kg/day; format: functional; in short: as §1
Rattus norvegicus [24] = experiment: In vivo evaluation of iv dosage of the Dicationic furans against Pneumocystis carinii in lung tissue of rats at 2 umol/kg/day; format: functional; in short: as §1
[25] = In vivo evaluation of iv dosage of the Dicationic furans against Pneumocystis carinii in rats measured 10 umol/kg/day; format: ADME, organism-based; conditions: rat; in short: as §2
[26] = In vivo evaluation of iv dosage of the Dicationic furans against Pneumocystis carinii in rats measured 2 umol/kg/day; format: ADME, organism-based; conditions: rat; in short: as §2
Rattus norvegicus [27] = experiment: In vivo evaluation of iv dosage of the Dicationic furans against Pneumocystis carinii in lung tissue of rats at 0.9 umol/kg/day; format: functional; in short: as §1
Rattus norvegicus [28] = experiment: In vivo evaluation of iv dosage of the Dicationic furans against Pneumocystis carinii in lung tissue of rats at 1.9 umol/kg/day; format: functional; in short: as §1
Rattus norvegicus [29] = experiment: In vivo evaluation of iv dosage of the Dicationic furans against Pneumocystis carinii in lung tissue of rats at 9.4 umol/kg/day; format: functional; in short: as §1
[30] = In vivo evaluation of iv dosage of the Dicationic furans against Pneumocystis carinii in rats measured 0.9 umol/kg/day; format: ADME, organism-based; conditions: rat; in short: as §2
[31] = In vivo evaluation of iv dosage of the Dicationic furans against Pneumocystis carinii in rats measured 1.9 umol/kg/day; format: ADME, organism-based; conditions: rat; in short: as §2

Compound `N=C(N)c1ccc(-c2ccc(-c3nc4cc(C(=N)N)ccc4[nH]3)o2)cc1` has a Control (Rattus norvegicus [1]) of 50.98% and a Toxicity [2] of 0.

For `CC(C)NC(=N)c1ccc(-c2ccc(-c3ccc(C(=N)NC(C)C)cc3)o2)cc1`, the Control (Rattus norvegicus [3]) was 201.74%, the Control (Rattus norvegicus [4]) was 14% and the Control (Rattus norvegicus [5]) was 0.24%. It also gave a Control (Rattus norvegicus [6]) of 10.04%, a Toxicity [7] of 0 and a Toxicity [8] of 0. It also gave a Toxicity [9] of 0 and a Toxicity [10] of 0.

In the case of `Cl.N=C(N)c1ccc2[nH]c(-c3ccc(-c4nc5cc(C(=N)N)ccc5[nH]4)o3)nc2c1`, the Control (Rattus norvegicus [11]) is reported as 1.8%.

In the case of `Cl.N=C(N)c1ccc2[nH]c(-c3ccc(-c4ccc(-c5ccc(-c6nc7cc(C(=N)N)ccc7[nH]6)cc5)o4)cc3)nc2c1`, the Control (Rattus norvegicus [12]) is reported as 180%.

Compound `Cl.N=C(NC1CCCC1)c1ccc2[nH]c(-c3ccc(-c4nc5cc(C(=N)NC6CCCC6)ccc5[nH]4)o3)nc2c1` has a Control (Rattus norvegicus [13]) of 53.81%.

For `N=C(N)c1ccc(OCCCCCOc2ccc(C(=N)N)cc2)cc1` [PENTAMIDINE], the Control (Rattus norvegicus [14]) was 1.82%.

Compound `CC(C)/N=C(\N)c1ccc(-c2ccc(-c3nc4cc(/C(N)=N\C(C)C)ccc4[nH]3)o2)cc1` has a Control (Rattus norvegicus [11]) of 0.13%.

Work on `N=C(N)c1ccc(-c2ccc(-c3ccc(C(=N)N)cc3)o2)cc1` [FURAMIDINE] yielded a Control (Rattus norvegicus [15]) of 26.23%, a Control (Rattus norvegicus [16]) of 6.42% and a Control (Rattus norvegicus [17]) of 0.73%. For the same compound, the Control (Rattus norvegicus [18]) was 6.74%, the Toxicity [19] was 0 and the Toxicity [20] was 0. For the same compound, the Toxicity [21] was 0 and the Toxicity [22] was 0.

Compound `N=C(NC1CCCC1)c1ccc(-c2ccc(-c3nc4cc(C(=N)NC5CCCC5)ccc4[nH]3)o2)cc1` has a Control (Rattus norvegicus [23]) of 0.82%.

`CC(C)/N=C(\N)c1ccc2[nH]c(-c3ccc(-c4nc5cc(/C(N)=N/C(C)C)ccc5[nH]4)o3)nc2c1.Cl` gave a Control (Rattus norvegicus [11]) of 0.11%, a Control (Rattus norvegicus [24]) of 31.77 and a Toxicity [25] of 0. It also gave a Toxicity [26] of 0.

Work on `N=C(NC1CCCC1)c1ccc(-c2ccc(-c3ccc(C(=N)NC4CCCC4)cc3)o2)cc1` yielded a Control (Rattus norvegicus [3]) of 111.65%, a Control (Rattus norvegicus [27]) of 0.13% and a Control (Rattus norvegicus [28]) of 0.09%. For the same compound, the Control (Rattus norvegicus [29]) was 0.04%, the Toxicity [7] was 0 and the Toxicity [30] was 0. The Toxicity [31] was 0.
